Laboratory results from ChEMBL document CHEMBL4041550, “Structure-Activity Relationship Study of QL47: A Broad-Spectrum Antiviral Agent” (ACS Med Chem Lett, 2017).

What was measured:
[1] = Half life in mouse hepatic microsomes at 1 uM in presence of NADPH by LC-MS/MS method; type: ADME, Microsome; settings: liver microsomes
Procedure, shortened: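 Compound incubated with mouse liver microsomes; half-life (T1/2, min) of the compound reported as a measure of metabolic stability.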

[2] = AUC (infinity) in Swiss albino mouse at 50 mg/kg, ip by LC/MS/MS method; type: ADME, organism-based; parameters: dose 50 mg/kg, time infinity, route intraperitoneal; settings: in vivo
[3] = target: T1, Cytoplasmic tyrosine-protein kinase BMX (Homo sapiens, UniProt P51813); assay: Inhibition of recombinant full length His-tagged human BMX cytoplasmic domain expressed in baculovirus expression system by Z'-Lyte assay
T1 sequence (P51813 whole entry): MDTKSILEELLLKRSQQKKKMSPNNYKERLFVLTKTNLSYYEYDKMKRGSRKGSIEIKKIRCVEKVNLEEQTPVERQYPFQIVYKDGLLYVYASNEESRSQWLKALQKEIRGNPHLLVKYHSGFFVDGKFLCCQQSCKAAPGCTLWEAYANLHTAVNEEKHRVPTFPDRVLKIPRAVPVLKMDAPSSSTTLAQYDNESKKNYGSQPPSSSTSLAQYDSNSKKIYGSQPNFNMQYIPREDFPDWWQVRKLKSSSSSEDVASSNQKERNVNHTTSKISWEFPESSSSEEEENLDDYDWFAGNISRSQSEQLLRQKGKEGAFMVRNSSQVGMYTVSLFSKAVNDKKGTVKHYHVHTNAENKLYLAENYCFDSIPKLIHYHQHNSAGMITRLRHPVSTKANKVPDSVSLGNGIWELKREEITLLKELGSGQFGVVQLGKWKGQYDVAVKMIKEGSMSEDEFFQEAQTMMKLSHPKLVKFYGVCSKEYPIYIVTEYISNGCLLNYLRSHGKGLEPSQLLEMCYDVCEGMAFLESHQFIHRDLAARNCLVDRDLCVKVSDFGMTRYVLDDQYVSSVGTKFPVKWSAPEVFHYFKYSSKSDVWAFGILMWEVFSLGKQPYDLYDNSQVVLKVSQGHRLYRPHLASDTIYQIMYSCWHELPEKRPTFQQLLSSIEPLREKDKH
Procedure, shortened: (§1)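 IC50 against PIM1, PIM2, BTK and BMX determined with Z′-Lyte kinase activity assays.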

[4] = AUClast in Swiss albino mouse at 10 mg/kg, po by LC/MS/MS method; type: ADME, organism-based; parameters: dose 10 mg/kg, time 0 - last, route oral; settings: in vivo
[5] = AUClast in Swiss albino mouse at 50 mg/kg, ip by LC/MS/MS method; type: ADME, organism-based; parameters: dose 50 mg/kg, route intraperitoneal, time 0 - last; settings: in vivo
[6] = Cmax in Swiss albino mouse at 50 mg/kg, ip by LC/MS/MS method; type: ADME, organism-based; parameters: dose 50 mg/kg, route intraperitoneal; settings: in vivo
Procedure, shortened: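 Mouse pharmacokinetics after intravenous, oral or intraperitoneal dosing; plasma parameters derived were T1/2, Tmax, Cmax, AUClast, AUCinf, clearance, Vss and oral bioavailability F.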

[7] = target: Tyrosine-protein kinase BTK (Homo sapiens, UniProt Q06187); assay: Inhibition of recombinant full length His-tagged human BTK cytoplasmic domain expressed in baculovirus expression system by Z'-Lyte assay; procedure, shortened: as §1
dengue virus type 2 [8] = assay: Antiviral activity against Dengue virus serotype 2 strain New Guinea C infected in HuH7 cells measured at 24 hrs post infection by focus forming assay; type: functional; settings: Thailand/NGS-C/1944, Huh-7, 24 h
Procedure, shortened: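 Huh7 cells infected with DENV2, then treated with a range of compound concentrations. Viral yield measured 24 h later by titration of infectious particles in supernatants; in parallel, cell viability measured. IC90 (1-log10 reduction in infectious progeny) and CC50 derived by non-linear regression. Mean ± SD of experimental duplicates, n ≥ 2 repeats.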

dengue virus type 2 [9] = assay: Antiviral activity against Dengue virus serotype 2 strain New Guinea C infected in HuH7 cells assessed as reduction in log-fold change by measuring focus forming unit at 10 uM measured at 24 hrs post infection by focus forming assay relative to control; type: functional, Thailand/NGS-C/1944
Procedure, shortened: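 DENV2-infected Huh7 cells treated with compound at 2 or 10 μM. Infectious virus secreted into culture supernatants at 24 h post-infection/treatment was titred by focus-forming assay. Result expressed as log-fold change relative to DMSO treatment.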

Chain of Tyrosine-protein kinase BTK (Q06187 whole entry, the tested form may be a part): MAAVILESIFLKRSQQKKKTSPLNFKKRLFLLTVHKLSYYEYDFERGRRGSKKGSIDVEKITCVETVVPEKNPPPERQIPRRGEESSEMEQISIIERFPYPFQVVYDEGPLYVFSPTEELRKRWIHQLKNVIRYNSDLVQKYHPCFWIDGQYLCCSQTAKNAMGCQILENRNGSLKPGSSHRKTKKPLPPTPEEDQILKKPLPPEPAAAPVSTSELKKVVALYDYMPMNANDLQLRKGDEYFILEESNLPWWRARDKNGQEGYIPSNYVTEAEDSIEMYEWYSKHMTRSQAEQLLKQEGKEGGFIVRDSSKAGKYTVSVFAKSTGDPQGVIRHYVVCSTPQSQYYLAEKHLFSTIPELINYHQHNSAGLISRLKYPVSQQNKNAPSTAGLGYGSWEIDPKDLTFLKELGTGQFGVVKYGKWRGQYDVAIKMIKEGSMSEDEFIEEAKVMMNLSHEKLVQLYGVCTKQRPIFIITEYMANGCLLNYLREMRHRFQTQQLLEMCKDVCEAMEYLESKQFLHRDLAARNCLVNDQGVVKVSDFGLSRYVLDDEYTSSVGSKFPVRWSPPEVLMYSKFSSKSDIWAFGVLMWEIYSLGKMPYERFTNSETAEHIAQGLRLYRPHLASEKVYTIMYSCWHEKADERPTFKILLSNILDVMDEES

SMILES: Cc1ccc(-n2c(=O)ccc3ccc4ccc(-c5cnn(C)c5)cc4c32)cc1NC(=O)/C=C/CN(C)C
- half-life at 1 µM [1]: 15.6 min
- AUC(0-inf) [2]: 8550 ng·h/mL
- IC50 [3]: 2420 nM
- AUC(0-t) [4]: 95.4 ng·h/mL
- AUC(0-t) [5]: 8220 ng·h/mL
- Cmax [6]: 4510 ng/mL
- IC50 [7]: 911 nM
- IC90 (dengue virus type 2 [8]): 555 nM
- Activity (dengue virus type 2 [9]): 4 log10FFU/ml
